Read-outs that look alike come from different tables or passages of the source.
What was measured:
GSK3β [1] = test: In vitro GSK3β kinase assay; assay type: biochemical; details: for Inhibition of GSK3β: in vitro kinase assay
GSK3β [2] = test: GSK3β surface plasmon resonance; assay type: binding; details: SPR, peptide 25 µM
LEF/TCF = test: TCF reporter activity in DISC1 knockdown cells; assay type: cell-based
[3] = tested on: DISC1 knockdown AHP cells; test: BrdU incorporation in DISC1 knockdown AHP cells; assay type: cell-based
Procedure, shortened: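 Lentivirus-transduced AHPs (GFP marker) seeded on polyornithine/fibronectin-coated coverslips and pulsed with BrdU (10 µM) in medium for 2 hours. Fixed in 4% paraformaldehyde and immunostained for BrdU. Five random fields and over 500 cells counted per experiment. Read-out is the percentage of GFP-positive cells also BrdU-positive.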

[4] = tested on: adult hippocampal progenitor proliferation in dentate gyrus; assay type: in vivo, mouse; details: 2 mg/kg every other day for 2 weeks, n=5
[5] = tested on: neural progenitor proliferation in mouse embryonic brains; test: BrdU labeling in shRNA electroporated embryonic brains; assay type: in vivo

For “Peptide-neg: synthesized peptide from mDISC1 spanning amino acids 40–77 (GYMRSTAGSGIGFLSPAVGMPHPSSAGLTGQQSQHSQS)”, the “Inhibition of GSK3β” value (GSK3β [1]; 80 µM peptide) was “did not inhibit” and the “Percent theoretical maximal response” value (GSK3β [2]) was 62%.

In the case of “DISCtide-1: synthesized peptide from mDISC1 spanning amino acids 195 to 238 (PADIASLPGFQDTFTSSFSFIQLSLGAAGERGEAEGCLPSREAE)”, the “Potency of GSK3β inhibition compared with L803-mts” value (GSK3β [1]; dose-response curve, n=3) is reported as “more potently than L803-mts”, the “Dose dependence of inhibition of recombinant GSK3β catalytic activity” value (GSK3β [1]; in vitro) is reported as “dose dependent” and the “Inhibition of GSK3β” value (GSK3β [1]; 10 µM peptide) is reported as “inhibited”. For the same compound, the “Percent theoretical maximal response” value (GSK3β [2]) was 197%.

`Cc1c[nH]c(-c2cnc(NCCNc3ccc(C#N)cn3)nc2-c2ccc(Cl)cc2Cl)n1` [CHIR-99021] was tested, and the TCF activity (LEF/TCF) was “rescued TCF activity in DISC1 knockdown cells to control levels”.

`Cn1cc(C2=C(c3ccc(Cl)cc3Cl)C(=O)NC2=O)c2ccccc21` [SB-216763] was tested, and the TCF activity (LEF/TCF) was “rescued TCF activity in DISC1 knockdown cells to control levels”, the “Cell proliferation evaluated by BrdU incorporation” value [3] was “restored cell proliferation” and the “Number of BrdU positive cells” value ([4]; DISC1 shRNA-1 injected mice) was “rescued the reduction in BrdU positive cells”. For the same compound, the “Number of BrdU positive cells” value ([4]; mice infected with control virus) was “significantly increased”, the BrdU labeling index ([5]; DISC1 shRNA electroporated embryonic brains) was “rescued the BrdU labeling index” and the BrdU labeled cells ([5]; control shRNA electroporated mouse embryonic brains) was “increased BrdU labeled cells”.

In the case of “DISCtide2: 15-mer peptide that encompasses mDISC1 amino acids 211 to 225 (SFSFIQLSLGAAGER)”, the “Inhibition of GSK3β kinase activity” value (GSK3β [1]; data not shown, concentration not given) is reported as “failed to inhibit” and the “Percent theoretical maximal response” value (GSK3β [2]) is reported as 238%.

From article PMC2704382 (Cell, 2009)
